Assay outcomes as filed in PubChem BioAssay.
KCNQ1 inh: inhibitors of human KCNQ1 channel, primary screen, cell-based, thallium flux, high-throughput; Potassium voltage-gated channel subfamily KQT member 1 (Homo sapiens), P51787; CHO-K1 KCNQ1, FluxOR thallium flux fluorescence; stronger effect = higher value; B-score at 10 µM; actives 1.3% (n = 310,000);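 active = compounds whose thallium flux B-score, printed positive for inhibition, exceeds three library SD while starting fluorescence stays within three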;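 note: channel opened by potassium depolarization with thallium stimulus after 20 min compound exposure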
hERG protect: hERG rescue from dofetilide block, primary screen, cell-based, CHO-hERG, FluxOR thallium flux, dofetilide IC70 | Voltage-gated inwardly rectifying potassium channel KCNH2 (Homo sapiens), Q12809 | dofetilide IC70 present | activation (rescue from dofetilide block), less the hit threshold, % at 10 µM | actives 0.51% (n = 310,000);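 active = activation above the mean of controls blocked by dofetilide plus 5 SD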;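 note: thallium influx through hERG after potassium depolarization seen as dye fluorescence rise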
KCNK3 inh: human KCNK3 channel inhibitors, primary screen, CHO cells, FluxOR thallium flux, B-score. Potassium channel subfamily K member 3 (Homo sapiens), O14649. FluxOR fluorescence; stronger effect = lower value. B-score at 10 µM. actives 0.84% (n = 340,000). AID 602410, 2012;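 active = B-score under library mean minus 4 SD, starting fluorescence ratio at most library mean plus 5 SD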;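 note: more negative B-score means stronger inhibition of thallium flux through KCNK3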
Kir21 block: inhibitors of mouse Kir2.1 inward-rectifier potassium channel | actives 0.85% (n = 310,000) | B-score at 10 µM | Inward rectifier potassium channel 2 (Mus musculus), P35561 | AID 1672, 2009 | HEK293-Kir2.1, FluxOR thallium flux fluorescence; stronger effect = lower value;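 active = fluorescence ratio B-score at or below minus 3 SD of library scores, with starting-brightness B-score within 2 SD, cut at about -4.2 in these data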;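 note: channel flux triggered by added potassium and thallium sulfate stimulus; B-score of peak minus minimum fluorescence over baseline after thallium stimulus; more negative B-score means stronger Kir2.1 block with less thallium influx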
KCNQ1 act: potentiators or activators of KCNQ1 channel, primary screen, cell-based, thallium flux, high-throughput. Potassium voltage-gated channel subfamily KQT member 1 (Homo sapiens), P51787. CHO-K1 KCNQ1, thallium flux FluxOR fluorescence; stronger effect = higher value. B-score at 10 µM. actives 0.35% (n = 310,000);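 active = fluorescence ratio B-score, a plate-corrected score, at least three library SD, with initial intensity B-score within 5 SD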
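Material: CHO-K1 cells stably expressing KCNQ1. Medium: assay buffer for compound exposure, DMSO matched across wells. Reagent: K+/Tl+ depolarizing stimulus. Compound dosing: single-concentration screen. Times: 37 °C overnight plating, 90-min dark dye load, 20-min compound pretreatment. Technique: FluxOR Tl+ flux fluorescence.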
KCNK9 block: KCNK9 potassium channel inhibitors, primary screen, HEK293 cells, thallium flux | actives 1.2% (n = 310,000) | B-score at 10 µM | FluxOR thallium flux fluorescence; stronger effect = lower value;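 active = ratio B-score over 3 SD below the library mean, with starting fluorescence within 5 SD of its mean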;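 note: negative B-score means less thallium flux so channel inhibition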
* = called active by the depositor; i = inactive; . = no result shown. In the library only some 3.8% were active in any assay of this set; here they are far more common.

SMILES	KCNQ1 inh	hERG protect	KCNK3 inh	Kir21 block	KCNQ1 act	KCNK9 block
O=Cc1ccc(N2CCCC2)c(F)c1	i	-6.4	i	-0.04	i	i
N#CC1=C(N)NC(SCC(=O)Nc2ccccc2)=C(C#N)C12CCCC2	10*	-15.3	i	1.07	i	i
O=C(Nc1nccs1)c1cc(-c2ccco2)nc2ccccc12	i	-20.6	i	1.68	i	i
O=C(Nc1cccc(Cl)c1)N1CCN2C(=O)c3ccccc3C12c1ccccc1 (centres undefined)	11*	-11.2	i	0.93	i	i
O=C1NN(c2ccccc2)C(=O)/C1=C/c1ccc(-c2ccc(C(=O)O)cc2)o1	i	-1.8	i	1.45	i	i
CCCCC(Nc1ncnc2ccccc12)C(=O)O (centres undefined)	i	-10.2	i	1.96	16*	i
COc1ccc(NCc2nc3ccccc3n2C)cc1	i	-1.2	i	1.2	i	i
C=CCN(CC=C)C(=O)COC(=O)c1ccc(Sc2ncn[nH]2)c([N+](=O)[O-])c1	i	-4.7	i	2.87	i	i
C=CCNCc1cccn1-c1sc2c(c1C#N)CCCC2	i	-8.3	i	-2.1	i	i
Cc1ccc(CN(C)CC(=O)NC(C)c2ccccc2)cc1 (centres undefined)	i	-8.4	i	-4.29*	i	i
COc1ccc(CC(=O)Nc2ccc(N3CCCC3)c(C)c2)cc1	i	-5.2	i	-9.82*	i	i
CCOC(=O)C1CCN(S(=O)(=O)CCNC(=O)c2cccc(OC)c2)CC1	i	-17.4	i	-0.74	i	i
COc1ccccc1C(=O)NCCC(=O)NNC(=O)c1ccccc1O	i	-7.0	i	1.38	i	i
COc1cc(C(=O)NCc2nnc(SCC(=O)NCCc3ccccc3)o2)cc(OC)c1OC	i	-2.4	i	0.59	i	i
CCOC(=O)C1(CCOc2ccccc2)CCN(Cc2ccc(O)cc2)CC1	i	-3.4	i	-0.66	i	i
COc1ccccc1C(=O)NCc1nnc(SCC(=O)Nc2nccs2)n1C	i	-4.9	i	-2.25	i	i
O=C(NCCN1CCOCC1)c1cccc(S(=O)(=O)N2CCCCCC2)c1	i	7.2*	i	-0.46	i	i
Cc1cccc(NC(=O)c2ccc(Cl)c(S(=O)(=O)N3CCc4ccccc43)c2)n1	.	.	-10.5*	.	.	.
OCCCCNCc1ccc(OCc2ccc(Cl)cc2Cl)cc1	i	-16.9	i	-7.13*	i	i
CN(C)c1cc2c(cc1NS(=O)(=O)c1ccccc1)n(C)c(=O)n2C	i	-4.2	i	0.02	i	i
CO/N=C(/CS(=O)Cc1ccccc1Cl)c1ccc(Cl)cc1Cl (centres undefined)	i	-1.5	i	-5*	i	i
CC(=O)NN1C(=O)/C(=C\c2ccc(Br)o2)SC1=S	i	-11.9	i	-4.97*	i	i
O=C(Cn1cnc([N+](=O)[O-])c1)NCCc1ccccc1	i	-4.5	i	-0.02	i	i
CCOC(=O)CC1C(=O)NCCN1S(=O)(=O)c1ccc(NC(C)=O)cc1 (centres undefined)	i	1.4	i	-1.56	i	i
Cc1ccc(NC(=O)CSc2nnc(Cc3csc(C)n3)o2)cc1	.	.	i	.	.	.
SMILES	KCNQ1 inh	hERG protect	KCNK3 inh	Kir21 block	KCNQ1 act	KCNK9 block
COc1ccccc1CNC(=O)C1CC(c2ccccc2F)=NO1 (centres undefined)	i	-7.3	i	-0.02	i	i
CN(C)CCCN(C(=O)c1cc2cc([N+](=O)[O-])ccc2s1)c1nc2cc3c(cc2s1)OCCO3	6*	-16.1	i	1.94	i	i
CN1CCN(CCCc2c3c(cc4c2CCC4)CCC3)CC1	i	-8.3	i	-4.39*	i	i
CCOc1ccc2[nH]c(=O)c(CN(CCN3CCCC3)C(=S)Nc3ccccc3OCC)cc2c1	i	-9.8	i	-3.08	10*	i
O=C(/C=C/c1cccc([N+](=O)[O-])c1)c1ccc([N+](=O)[O-])o1	i	-22.4	i	-0.99	i	i
COc1cc(/C=C2/SC(=S)NC2=O)ccc1OS(=O)(=O)c1ccc(C)cc1	i	-11.5	i	-1.88	48*	i
O=C(c1coc2ccc(O)c(CN3CCOCC3)c12)C1CC1	i	-5.7	i	0	i	i
CCn1cc(C(=O)N[C@@H](CCSC)C(=O)NCCCn2ccnc2)c(=O)c2cc3c(cc21)OCO3	i	-9.4	i	-1	i	i
CCOc1ccc2[nH]c(=O)c(CN(Cc3nnnn3Cc3ccco3)C3CCCCC3)cc2c1	i	-14.3	-9.95*	-0.63	i	i
c1csc(-c2nc(NCC3CCCO3)c3ccccc3n2)c1 (centres undefined)	i	-14.4	i	-0.92	i	i
COc1ccccc1NC(=S)NCCc1c[nH]c2ccccc12	i	-7.8	i	-6.26*	i	i
Cn1cc(/C=C/c2cc[n+](C)cc2)c2cc(F)ccc21	i	-35.9	i	-12.5	i	i
CCN1/C(=C/C=C/C=C/c2sc3ccccc3[n+]2CC)Sc2ccccc21	17*	-41.8	.	-3.91	i	i
O=C(COC(=O)c1cnccn1)Nc1ccc(Cl)cn1	i	-12.4	i	1.22	i	i
Cc1cc([N+](=O)[O-])ccc1NC(=S)NC(=O)C(c1ccccc1)c1ccccc1	7*	-7.7	i	1.67	i	i
Cc1ccc(NC(=S)NCCc2ccccc2)c(C)c1	i	-6.6	i	-5.12*	i	i
Cc1ccc(CNCC(O)(c2ccccc2)c2ccc(F)cc2)cc1 (centres undefined)	i	-14.5	i	-8.95*	i	i
COc1cc(C2NC(=S)NC(C)=C2C(=O)c2ccccc2)ccc1O (centres undefined)	i	-10.8	i	-0.67	i	i
Cc1ccc(N=Nc2ccc(O)c3ncccc23)cc1	i	19.8*	i	-0.88	16*	i
COc1ccc2cc(C(=O)N/N=C/c3sc4ccccc4c3O)ccc2c1	9*	-13.6	i	-7.21	i	i
